MrgX1 antagonist: human MrgX1 receptor antagonism, primary screen. Q96LB2. AID 588676. B-score at 10 µM. MRGX1-HEK293 calcium flux, Fluo-4, BAM8-22 antagonism; active compounds read low. 1.3% of 310,000 active;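 active = calcium-response B-score plate-corrected more than 3 library SD below zero, starting fluorescence within 5 deviations, no agonist response on first addition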;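 also: peak minus trough fluorescence over baseline after final BAM8-22 challenge near maximal dose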
Target sequence (Q96LB2 whole entry, looked up): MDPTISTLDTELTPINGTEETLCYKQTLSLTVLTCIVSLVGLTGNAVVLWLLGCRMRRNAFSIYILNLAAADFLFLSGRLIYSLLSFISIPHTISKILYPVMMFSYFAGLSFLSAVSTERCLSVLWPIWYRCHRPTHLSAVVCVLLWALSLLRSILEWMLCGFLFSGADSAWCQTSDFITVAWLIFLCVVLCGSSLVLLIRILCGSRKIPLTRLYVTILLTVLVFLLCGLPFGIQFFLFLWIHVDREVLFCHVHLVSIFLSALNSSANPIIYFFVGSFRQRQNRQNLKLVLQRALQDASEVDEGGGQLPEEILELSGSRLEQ
MrgX1 ag: human MrgX1 receptor agonism, primary screen. 0.44% of 310,000 active. B-score at 10 µM. Q96LB2. AID 588627. MrgX1-HEK293 cells, Fluo-4 calcium fluorescence, agonist mode; active compounds read high;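 active = calcium response B-score plate-corrected fluorescence ratio at least 3 library SD, with starting fluorescence B-score inside 5 SD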
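System – MrgX1-expressing HEK293 cells · Incubation – cells plated overnight, dye loaded 0.5 h 37 °C, 0.5 h room temperature · Technique – kinetic Fluo-4 NW fluorescence of intracellular calcium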
RGS4 block: inhibitors of human RGS4 | 0.45% of 310,000 active | AID 463165 | HEK293 M3R/RGS4 inducible, Fluo-4 calcium flux; active compounds read high; triggered by carbachol at its EC20 | B-score at 10 µM;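 active = B-score, a plate-corrected calcium signal, over three deviations above library mean, with baseline fluorescence within five deviations of library mean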;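 also: RGS4 expression induced by doxycycline in cells with stable M3 receptor; B-score is computed from the integrated fluorescence ratio over baseline after carbachol; higher B-score means a larger calcium signal and so more RGS4 inhibition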
Target sequence (P49798 whole entry, looked up): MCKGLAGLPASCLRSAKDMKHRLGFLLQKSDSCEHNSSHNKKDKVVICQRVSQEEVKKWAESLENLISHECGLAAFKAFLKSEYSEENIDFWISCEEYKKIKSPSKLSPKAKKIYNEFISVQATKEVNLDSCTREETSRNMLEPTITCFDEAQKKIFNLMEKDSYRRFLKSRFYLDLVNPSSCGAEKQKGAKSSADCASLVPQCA
RGS4 act: potentiators or activators of RGS4. HEK293 M3R/inducible RGS4, carbachol calcium flux Fluo4; active compounds read low. B-score at 10 µM. 0.92% of 310,000 active;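 active = B-score of the integrated calcium signal more than 4 SD below the library mean, with starting fluorescence not abnormally high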;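 also: negative B-score means reduced calcium response which marks RGS4 activation or potentiation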
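Reagent: ECmax carbachol challenge; Test system: M3R-expressing HEK293 line, RGS4 induced by doxycycline; Schedule: overnight RGS4 induction, 30 min dye load 37 °C, 20 min compound RT; Detection: calcium dye Fluo4 fluorescence; Read-out: Agonist-evoked peak-minus-minimum fluorescence over baseline, integrated ratio, B score.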
MrgX1 allo act: human MrgX1 positive allosteric modulation, primary screen | Q96LB2 | MrgX1-HEK293, Fluo-4 calcium flux, FDSS; active compounds read high | B-score at 10 µM | 0.63% of 310,000 active | AID 588675;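 active = plate-corrected calcium response at least 3 library SD above typical, normal starting fluorescence, not activating the receptor alone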;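 also: compound read alongside a low EC10 to EC30 dose of BAM8-22 agonist; peak minus trough fluorescence over baseline measured at the second addition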
MrgX1 ant reconf: human MrgX1 receptor antagonism, re-confirmation screen; remaining BAM8-22 calcium response % of control (active compounds read low), % at 10 µM; 19% of 2,300 active; shares compounds with MrgX1 antagonist; MrgX1-HEK293, BAM8-22 calcium flux, Fluo-4; active compounds read low;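 active = remaining agonist calcium response no higher than 100% minus 3 SD of agonist-only control wells, with starting fluorescence near control levels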;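 also: agonist BAM8-22 given at a near maximal EC90 to ECmax level; peak minus minimum fluorescence divided by baseline after agonist addition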
HEK293 Ca flux: counter-screen for MrgX1 antagonists: effect in parental HEK293 cells | shares compounds with MrgX1 antagonist | Fluo-4 calcium fluorescence, FDSS | fluorescence ratio F(max-min)/F0 at 10 µM | 2% of 4,000 active;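 active = duplicate-averaged calcium fluorescence ratio at least three times the standard deviation of buffer wells, a nonspecific response in parental cells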
HEK293 Ca counter: MrgX1 allosteric activator counter-screen hit in parental HEK293 cells; shares compounds with MrgX1 antagonist; parental HEK293 calcium flux, Fluo-4 fluorescence ratio; active compounds read high; fluorescence ratio F(max-min)/F0 at 10 µM; 0.4% of 4,000 active; AID 624114;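 active = calcium fluorescence ratio, averaged over duplicates, at least 3 SD of the buffer-well ratio, meaning a nonspecific response in receptor-free cells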;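 also: untransfected parental HEK293 lacking MrgX1 used as counterscreen for MrgX1 allosteric activators; fluorescence change taken during the second addition on a kinetic imager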
HEK293 Ca cntr2: MrgX1 activator counter-screen hit in parental HEK293 cells; shares compounds with MrgX1 antagonist; Fluo-4 calcium fluorescence (FDSS); active compounds read high; fluorescence ratio F(max-min)/F0 at 10 µM; 8.7% of 4,000 active; AID 624115;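 active = calcium fluorescence ratio at least three times the spread of buffer wells, meaning a non-specific response in parental cells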
Active calls of the source: *; i = inactive; / = no result shown. The list is not random: actives were taken first. Their share in the collection is about 3.5%.

SMILES | MrgX1 antagonist | MrgX1 ag | RGS4 block | RGS4 act | MrgX1 allo act | MrgX1 ant reconf | HEK293 Ca flux | HEK293 Ca counter | HEK293 Ca cntr2
CCN(CC(=O)NC(C)(C)C)Cc1cc(=O)n2c(-c3ccccc3)csc2n1 | -4.72* | i | i | i | i | i | i | i | i
CC(C(=O)c1ccccc1)[n+]1cccc(C(N)=O)c1 (stereo not drawn) | i | i | i | i | i | / | / | / | /
O=C(NCCCn1ccnc1)c1cc2c(s1)CCCCC2 | i | i | i | i | i | / | / | / | /
Cc1ccc(C)c(NC(=S)N2CCN(CCO)CC2)c1 | -4.76* | i | i | i | i | i | i | i | i
Cc1ccc(C(=O)Nc2nc3ccccc3n3nnnc23)cc1 | -10.9* | i | i | i | i | 83.8%* | i | i | i
CSCCC(N=C(NS(=O)(=O)c1ccccc1)c1ccccc1)C(=O)O (stereo not drawn) | i | i | i | i | i | / | / | / | /
C=CCSc1nc(N)c(C(=O)Nc2ccccc2OC)cc1C(=O)Nc1ccccc1 | -5.88* | i | i | i | i | 78.5%* | i | i | i
O=C(C1CC1)N1N=C(c2ccccc2)CC1(O)C(F)(F)F (stereo not drawn) | i | i | i | i | i | / | / | / | /
O=C(CNC(c1ccccc1)c1ccccc1)Nc1c(F)cccc1F | i | i | i | i | i | / | / | / | /
Cc1csc(Sc2nc3c(c(=O)[nH]c(=O)n3C)n2Cc2ccccc2Cl)n1 | -8.75* | i | i | i | i | i | i | i | i
O=C(Nc1ncc2c(n1)-c1ccccc1CC2)c1ccc(Cl)cc1 | -5.19* | i | i | i | i | i | i | i | i
Cc1cccc(NC(=O)CNC(=O)C23CC4CC(CC(Cl)(C4)C2)C3)n1 | i | i | i | i | i | / | / | / | /
Cn1cc(CC(=O)Nc2cccc(C#N)c2)c2ccccc21 | -4.6* | i | i | i | i | i | i | i | i
COc1cnc(-c2ccccn2)nc1Oc1ccccc1Cl | i | i | i | i | i | / | / | / | /
CCOC(=O)c1sc(NC(=O)c2ccc(C)o2)nc1C | -8.05* | i | i | i | i | i | i | i | i
Cn1c(SCc2ccc(C#N)cc2)nnc1-c1cccc(Cl)c1 | -4.7* | i | i | i | i | i | i | i | i
Cc1ccc(S(=O)(=O)N2[C@@H](c3cccc(Cl)c3)C(C(=O)O)=CC[C@H]2c2ccc(Cl)cc2)cc1 | i | i | / | / | i | / | / | / | /
COc1ccc(NC(=O)N2CCCC2C(=O)NCc2ccc(F)cc2)cc1 (stereo not drawn) | -12.6* | i | i | i | i | i | i | i | i
Cc1ccc(-n2cc(S(=O)(=O)c3ccc(C)cc3)[nH]c2=O)cc1 | -4.81* | i | i | i | i | i | i | i | i
COc1ccc(C)cc1S(=O)(=O)N(CC(=O)N1CCCC1)c1ccccc1 | -5.82* | i | i | i | i | i | i | i | i
CN(C)CCN1CC(O)=C(c2nc3ccccc3s2)C1=N | -5.67* | i | i | i | i | i | i | i | i
Cc1cc(-c2nnc(SCCC(=O)Nc3ccccc3)o2)no1 | i | i | i | i | i | / | / | / | /
Cc1ccc([C@@H]2CC=C(C(=O)O)[C@H](c3ccc(F)cc3)N2S(=O)(=O)c2ccc(C)cc2)cc1 | i | i | / | / | i | / | / | / | /
COc1ccc(OC)c2sc(NC(=O)CCSc3ccccc3)nc12 | -8.84* | i | i | i | i | i | i | i | i
COC(=O)c1cccnc1NC(=S)NC1CCCCC1 | -4.8* | i | i | i | i | i | i | i | i
SMILES | MrgX1 antagonist | MrgX1 ag | RGS4 block | RGS4 act | MrgX1 allo act | MrgX1 ant reconf | HEK293 Ca flux | HEK293 Ca counter | HEK293 Ca cntr2
c1cc(CNc2ccc3c(c2)OCO3)ccn1 | i | i | i | i | i | / | / | / | /
COc1cccc(C2=CC(c3ccccc3)n3nnnc3N2)c1 (stereo not drawn) | -5.57* | i | i | i | i | i | i | i | i
O=C(NCCc1ccc(Cl)cc1)C1CCN(S(=O)(=O)N2CCCC2)CC1 | -5.74* | i | i | i | i | i | i | i | i
Nc1ncc(Br)cc1S(=O)(=O)NCCc1ccccc1 | i | i | i | i | i | / | / | / | /
N#CCSc1nc2ccccc2c(=O)n1C1CCCCC1 | i | i | i | i | i | / | / | / | /
CCCOCC1CC(CCc2nc(=S)[nH][nH]2)C(=O)O1 (stereo not drawn) | -5.3* | i | i | i | i | i | i | i | i
CCc1cc(=O)oc2cc(C)cc(O)c12 | i | i | i | i | i | / | / | / | /
CCOc1ccc(/C=C2\SC(=S)N(C(C(=O)O)c3ccccc3)C2=O)cc1OC (stereo not drawn) | i | i | i | i | i | / | / | / | /
Cc1nn(C)cc1CN(C)C(=O)c1nn2c(c1Cl)NC(c1cccs1)CC2C(F)(F)F (stereo not drawn) | -4.98* | i | i | i | i | 73.7%* | i | i | i
C[N+]1(C)CC[C@H](OC(=O)[C@@](O)(c2ccccc2)C2CCCC2)C1 | i | i | i | i | i | / | / | / | /
CCOC(=O)C1CCCN(C(=O)CN2C(=O)NC(C)(c3ccc4ccccc4c3)C2=O)C1 (stereo not drawn) | i | i | i | i | i | / | / | / | /
O=C(Nc1cn(-c2ccccc2)nc1-c1ccc(F)cc1)c1ccccc1 | -5.28* | i | i | i | i | 81.3%* | i | i | i
COc1ccc(NC(=O)c2cccc(N3C(=O)C4C5C=CC(C6CC56)C4C3=O)c2)cc1 (stereo not drawn) | i | i | i | i | i | / | / | / | /
COc1cccc(NC(=O)C2CCCN2C(=O)Nc2cccc(F)c2)c1 (stereo not drawn) | -4.92* | i | i | i | i | i | i | i | i

Compound activity: PubChem, Johns Hopkins Ion Channel Center
